NadD block: inhibitors of Staphylococcus aureus NadD. hit rate 0.78% among 360,000. purified NadD enzyme, colorimetric absorbance read-out. inhibition, % at 20 µM. AID 602399; in the data active = inhibition above about 26%
rCAG binder: molecules binding r(CAG) RNA repeats. r(CAG) RNA repeat, TO-PRO-1 dye displacement fluorescence. hit rate 1.3% among 370,000. inhibition, % at 3 µM;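 active = inhibition above the plate cutoff, the mean of all test compounds on that plate plus 3 SD, cut at about 35% in these data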;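 note: 0% = DMSO alone and 100% = 100 µM mitoxantrone as full dye displacement; higher means more dye released from RNA so lower well fluorescence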
core dimer inh: HCV core protein dimerization inhibition; inhibition, % at 5 µM; AID 1899; hit rate 0.33% among 300,000; TR-FRET GST/Flag-core106 dimerization, 1536-well;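 active = inhibition above the mean of all tested compounds plus 3 SD, set per screening campaign, cut at about 45% in these data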
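System: GST/Flag-tagged HCV core106 proteins. Incubation: compound-protein-antibody incubation 4 h at 22.5 °C. Technique: HTRF with 340 nm excitation, 617/671 nm emission. Medium: KF-containing HEPES buffer, pH 7.45, DTT, CHAPS, BSA. Read-out: inhibition (%) from 671 over 617 nm ratio. Also added: Eu(K)-anti-GST 90 ng/mL plus XL665-anti-Flag 1 µg/mL.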
ABHD5 PLIN5 PPI: inhibitors of human ABHD5-perilipin-5 interaction; Q00G26+Q8WTS1; Split G. princeps luciferase complementation, luminescence, 4 h; inhibition, % at 4 µM; hit rate 0.78% among 360,000;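 active = inhibition above the mean inhibition across every tested compound plus 3 SD, cut at about 22% in these data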;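 note: 0% = DMSO only wells and the 100% control is not disclosed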
* hit, by the source's call; . = no result shown; ! = not active in a repeat. Rows were chosen to be rich in hits. Some 2.6% of all compounds tested hit in one or more screens of this group.

SMILES	NadD block	rCAG binder	core dimer inh	ABHD5 PLIN5 PPI
COc1ccc(-c2cc(-c3ccc(OC)cc3)c(C#N)c(SC)n2)cc1	3.7	0.8	75.1*	-2.3
COc1cccc(C(O)c2nc(-c3ccc(Cl)cc3)cs2)c1 (centres undefined)	-5.1	2.5	.	0.5
Cc1c(OC(C)C(=O)NC(Cc2c[nH]c3ccc(O)cc23)C(=O)O)ccc2c1oc(=O)c1ccccc12 (centres undefined)	2.7	58.0*	-1.2	5.2
Cc1cccc(C2C3=C(Nc4[nH]n(-c5ccccc5)c(=O)c42)c2ccccc2C3=O)c1 (centres undefined)	8.3	68.1*	.	4.4
N#Cc1c(C(F)(F)F)cc(-c2ccc(F)cc2)[nH]c1=O	4.6	4.2	7.6	0.1
CCCn1c(=O)c(C(=O)NNC(=O)c2ccc(Cl)cc2Cl)c(O)c2ccccc21	22.3	1.0	-3.0	6.2
O=C(CC(Nc1ccccc1)C(=O)O)c1ccccc1 (centres undefined)	-1.5	3.2	13.8	22.8*
CCCc1ccc(OCC(=O)Nc2cc(S(=O)(=O)CC)ccc2O)cc1	-7.3	35.5*	-2.6	3.9
CCN(CC)C(=O)CC[C@H]1CC[C@]2(CCCN(Cc3ccc(N(C)C)cc3)C2)O1	.	2.4	.	.
CCN(CC)c1ccc(NC(=O)CSc2nc3ccccc3c(=O)n2-c2ccc(C)cc2)cc1	.	12.8	.	.
Cc1ccc(C2=NOC(=O)/C2=C\C=C\c2ccccc2)cc1	25.9*	31.4	.	0.5
C#CCOCCOCCOCCNc1nc(N2CCN(C(=O)CCCCCCCCCCNC(=O)[C@H](CCCCN)n3cc(C[C@@H](C)CC)nn3)CC2)nc(N2CCN(C(=O)CCCCCCCCCCNC(=O)[C@H](CCCN=C(N)N)n3cc(C[C@@H](C)CC)nn3)CC2)n1	64.3*	.	13.4	62.8*
N#Cc1c(SCC(=O)Nc2cccc(F)c2)sc2c(O)cc(=O)[nH]c12	9.7	60.7*	6.8	3.6
C=CCCC1CN(CC=C)S(=O)(=O)c2c(F)cccc2O1 (centres undefined)	.	1.3	.	.
Cc1ccc(C(=O)N/N=C/c2cc(C)n(-c3ccc(Br)cc3)c2C)cc1[N+](=O)[O-]	35.1*	14.2	27.3	7.8
O=C(C=Cc1ccco1)c1ccco1	3.7	24.7	.	15.8
CN1CCN(c2cc(N3CCN(C(=O)c4ccco4)CC3)c3c4c(onc24)-c2ccccc2C3=O)CC1	34.1*	.	-28.1	6.1
C#CCOCCOCCOCCNc1nc(N2CCN(C(=O)CCCCCCCCCCNC(=O)[C@H](CCCCN)n3cc(C[C@@H](C)CC)nn3)CC2)nc(N2CCN(C(=O)CCCCCCCCCCNC(=O)[C@@H]([C@H](C)O)n3cc(C)nn3)CC2)n1	43.4*	.	0.1	53.3*
COC(=O)[C@@]12C[C@@H](CC(=O)NCc3cccs3)C(=O)N(Cc3cccc4ccccc34)C1=CCC(C)(C)C2	.	8.8	.	2.5
O=[N+]([O-])c1ccc(Sc2cccc[n+]2[O-])c2nonc12	-5.7	2.2	.	85.6*
CCOc1ccc(S(=O)(=O)Nc2ccc(C(=O)N/N=C(\C)c3ccc(-n4ccnc4)cc3)cc2)cc1	41.5*	12.8	9.3	-6.1
CC[C@H](NC(=O)[C@@H](Cc1ccccc1)NC(=O)[C@H]1O[C@@H](n2ccc(=O)[nH]c2=O)[C@H](O)[C@@H]1O)c1ccccc1	.	3.4	.	.
COc1ccc(CCN2C(=O)C=CC2=O)cc1OC	-0.3	3.2	.	52.8*
CC(=O)Nc1cc2c(cc1[N+](=O)[O-])-c1ccccc1C2=NO	2.6	5.1	.	1.6
CN(C)/C=C/C(=O)/C=C/c1cn(-c2ncc(C(F)(F)F)cc2Cl)c2ccccc12	19.9	25.7	57.8*	16.7
SMILES	NadD block	rCAG binder	core dimer inh	ABHD5 PLIN5 PPI
COc1cc(/C=C2/SC(=S)N(Cc3ccccc3)C2=O)cc(Cl)c1O	11.9	14.3	8.1	-2.8
COCCN(CCOC)C(=O)[C@H](CCc1ccccc1)NC(=O)[C@H]1O[C@@H](n2cnc3c(N)ncnc32)[C@H](O)[C@@H]1O	.	-0.8	.	.
O=C1/C(=C\c2cc(Br)cc(Br)c2O)SC(=S)N1Cc1ccccc1	42.1*	.	6.1	-3.0
C[C@H](O)[C@@H]1C(=O)N2CCc3c([nH]c4cccc(-c5ccccc5)c34)[C@@H]2C[C@@H]1N(C)CC1CCCCC1	.	10.0	.	.
COc1ccc(-c2cccc([C@H]3[C@@H]4C=CC[C@@H](C)[C@@H]4C(=O)N3Cc3ccccc3)c2)cc1	-1.9	9.3	.	-9.5
CCOC(=O)[C@@H]1CSCCS(=O)(=O)N1C(=O)[C@H](C)NC(=O)OC(C)(C)C	.	0.2	.	.
C#CCN1CC(N(C)CCCO)CS1(=O)=O (centres undefined)	.	2.8	.	.
C/C(=C\c1ccc(N)cc1)c1nc2ccccc2[nH]1	-8.2	4.1	-3.9	-2.3
CCn1ncc(-c2csc(N)n2)c1C	-2.2	-1.5	3.1	-1.9
N#Cc1c(C(F)(F)F)cc(-c2ccc(Cl)cc2)[nH]c1=O	3.2	37.5*	7.8	-7.8
O=C(Nc1ccncc1)c1cc(C2CCCCN2C(=O)CCCc2ccccc2)on1 (centres undefined)	2.1	1.9	.	-1.9
c1ccc2c(c1)ccc1ccccc12	-0.1	-3.2	.	-2.8
CCOC(=O)Cc1csc(NC(=O)c2sc3nc4ccc(CC)cc4cc3c2N)n1	15.9	44.2*	0.4	-8.2
CC1(C(=O)NS(=O)(=O)c2ccccc2Cl)CCN1C(=O)Cc1ccc(Cl)cc1Cl (centres undefined)	-7.3	23.2	.	-1.5
CCOC(=O)c1c(-c2ccco2)csc1NC(=O)CSc1nnc(N)s1	9.3	20.8	48.4*	7.2
O=C(COc1ccc2c(-c3ccccc3)cc(=O)oc2c1)N[C@H](Cc1c[nH]c2ccccc12)C(=O)O	6.4	40.3*	-2.9	5.2
CCN(CC)CCOc1ccc(/C(=C(/Cl)c2ccccc2)c2ccccc2)cc1	5.2	4.5	-15.7	51.1*!
COc1cc(/C=C2\SC(=Nc3ccc(O)cc3)NC2=O)cc(OC)c1O	4.8	15.7	-19.7	10.5
CCc1nnc2n1N=C(c1ccc(-c3cc(Cl)ccc3Cl)o1)CS2	17.8	9.6	61.3*	-4.7
COc1ccc(NC(=O)c2cc(C)nc3ccccc23)cc1S(=O)(=O)N1CCOCC1	-1.7	2.9	.	4.1
CCCC[C@@H]1C=C(C(=O)O)[C@H](c2ccc(C)cc2)N1S(=O)(=O)c1ccc(C)cc1	-3.6	31.6	.	-0.5
COc1ccccc1N1CCN(C(=O)c2cc3c(s2)CCC3)CC1	6.7	4.3	74.2*	0.6
Cc1cc(N2C(=O)C=CC2=O)c([N+](=O)[O-])cc1C	3.9	.	47.9*	33.0*
Nc1nc2c(ncn2[C@@H]2O[C@H](CNCc3ccc(Oc4cc(-n5cccn5)ncn4)cc3)[C@@H](O)[C@H]2O)c(=O)[nH]1	0.2	6.5	.	-1.0
C#CCOCCOCCOCCNc1nc(N2CCN(C(=O)CCCCCCCCCCNC(=O)[C@@H](CCSC)n3cc(CCO)nn3)CC2)nc(N2CCN(C(=O)CCCCCCCCCCNC(=O)[C@H](CCCN=C(N)N)n3cc(C[C@@H](C)CC)nn3)CC2)n1	71.4*	.	7.1	63.7*
Nc1c(C(=O)N/N=C/c2cccnc2)oc2nc(-c3ccccc3)cc(-c3ccco3)c12	7.3	5.6	5.4	-3.5
CCn1c(COc2ccccc2)nnc1SCC(=O)Nc1ccc(S(=O)(=O)Nc2cc(C)nc(C)n2)cc1	.	23.3	.	.
Cn1c(=O)cc(OCC(=O)NCc2ccccn2)c2ccccc21	10.8	-4.6	4.5	72.5*

Screens (PubChem BioAssay)
